According to ChEMBL document CHEMBL1135463 (J Med Chem, 2002):
pIC50: −log10 of the molar value. ≈ marks a conversion by molar mass, not a printed value. Calls of active or inactive are those of the source. The rule behind the calls is not given here.

Tests used:
[1] = tested on: BXPC-3; test: In vitro growth inhibition of BXPC-3 (human pancreatic adenocarcinoma) cell line.; type: functional
[2] = tested on: DU-145; test: In vitro growth inhibition of DU-145 (human prostate carcinoma) cell line.; type: functional
[3] = tested on: KM-20L2; test: In vitro growth inhibition of KM20L2 cell line.; type: functional; settings: Homo sapiens
[4] = In vitro growth inhibition of NCI-H460 (human non-small cell lung carcinoma) cell line.; type: functional
[5] = tested on: P388; test: In vitro inhibition of P388 (murine leukemia) cell proliferation.; type: functional; settings: Mus musculus, read-out: ED50 (the source's name)
[6] = tested on: SF-268; test: In vitro growth inhibition of central nervous system SF-268 cell line.; type: functional; settings: Homo sapiens
[7] = tested on: MCF7; test: Cell growth inhibition of breast MCF-7 cells, expressed as 50% reduction in the net protein increase; type: functional; settings: Homo sapiens
[8] = tested on: KM-20L2; test: Cell growth inhibition of colon KM20L2 cells, expressed as 50% reduction in the net protein increase; type: functional; settings: Homo sapiens
Outline: (§1)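 Human tumour lines kept in 5% FBS/RPMI-1640, plated and incubated 24 h before compound dilutions were added. Exposure 48 h, then TCA fixation, washing and sulforhodamine B staining, with optical density read on a plate reader. GI50 is the concentration giving a 50% reduction in net protein increase, calculated from the OD data.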

[9] = tested on: NCI-H460; test: Cell growth inhibition of lung-NSC NCI-H460 cells, expressed as 50% reduction in the net protein increase; type: functional; settings: Homo sapiens; outline: as §1
[10] = tested on: P388; test: Evaluated for cell growth inhibition of the mouse leukemia P388 cells in 10% horse serum/Fisher media; type: functional; settings: read-out: ED50 (the source's name)
Outline: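 Murine P388 leukaemia cells grown in 10% horse serum/Fisher medium, incubated 24 h, then compound dilutions added. After 48 h, cells counted on a Coulter Z1 particle counter and the ED50 for growth inhibition calculated.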

[11] = tested on: SF-268; test: Cell growth inhibition of central nervous system (CNS) SF-268 cells, expressed as 50% reduction in the net protein increase; type: functional; settings: Homo sapiens; outline: as §1
[12] = biological target: Tubulin (Bos taurus, UniProt Q6B856+Q862L2+Q862F3); test: Inhibition of tubulin polymerization reported as IC50; type: functional
Outline: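 Tubulin at 10 µM with a range of drug concentrations. Extent of assembly read after 20 min at 30 °C. IC50 taken from the concentration needed to halve assembly.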

[13] = biological target: T1, Tubulin (Bos taurus) (UniProt Q6B856+Q862L2+Q862F3); test: Inhibition of radiolabeled [3H]colchicine binding to tubulin at a concentration of 2 uM of the compound; type: protein assay
Outline: (§2)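 [3H]colchicine 5.0 µM incubated with tubulin 1.0 µM plus inhibitor at the stated level, 10 min at 37 °C, then colchicine binding measured. Reported as percent inhibition.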

[14] = biological target: T1, Tubulin (Bos taurus); test: Inhibition of radiolabeled [3H]colchicine binding to tubulin at a concentration of 5 uM of the compound; type: protein assay; outline: as §2
[15] = tested on: Candida albicans; test: The minimum inhibitory concentration (MIC) that inhibits all visible growth of the Candida albicans (fungus) at 64 ug/mL; NI is no inhibition; type: functional, organism-based
Outline: (§3)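 Broth microdilution following NCCLS reference methods (M7-A4 for aerobic bacteria, the yeast broth dilution standard for fungi). MIC is the lowest compound concentration giving optically clear wells, with no visible growth of the test organism.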

[16] = tested on: Cryptococcus neoformans; test: Minimum inhibitory concentration (MIC) that inhibits all visible growth of the Cryptococcus neoformans (fungus) at 64 ug/mL; NI is no inhibition; type: functional, organism-based; outline: as §3
[17] = tested on: Enterobacter cloacae; test: The minimum inhibitory concentration (MIC) that inhibits all visible growth of the Enterobacter cloacae (bacteria) at 64 ug/mL; NI is no inhibition; type: functional, organism-based; outline: as §3
[18] = tested on: Enterococcus faecalis; test: the minimum inhibitory concentration (MIC) that inhibits all visible growth of the Enterococcus faecalis (bacteria) at 64 ug/mL; NI is no inhibition; type: functional, organism-based; outline: as §3
[19] = tested on: Escherichia coli; test: The minimum inhibitory concentration (MIC) that inhibits all visible growth of the Escherichia coli (bacteria) at 64 ug/mL; NI is no inhibition; type: functional, organism-based; outline: as §3
[20] = tested on: Enterococcus faecalis; test: The minimum inhibitory concentration (MIC) that inhibits all visible growth of the Enterococcus faecalis (bacteria) at 64 ug/mL; NI is no inhibition; type: functional, organism-based; outline: as §3
[21] = tested on: Micrococcus luteus; test: the minimum inhibitory concentration (MIC) that inhibits all visible growth of the Micrococcus luteus (bacteria) at 64 ug/mL; NI is no inhibition; type: functional, organism-based; outline: as §3
[22] = tested on: Neisseria gonorrhoeae; test: The minimum inhibitory concentration (MIC) that inhibits all visible growth of the Neisseria gonorrhoeae (bacteria); value may ranges from (32 - 64); type: functional; outline: as §3
[23] = tested on: Staphylococcus aureus; test: The minimum inhibitory concentration (MIC) that inhibits all visible growth of the Staphylococcus aureus (bacteria) at 64 ug/mL; NI is no inhibition; type: functional, organism-based; outline: as §3
[24] = tested on: Stenotrophomonas maltophilia; test: The minimum inhibitory concentration (MIC) that inhibits all visible growth of the Stenotrophomonas maltophilia (bacteria) at 64 ug/mL; NI is no inhibition; type: functional, organism-based; outline: as §3
[25] = tested on: Streptococcus pneumoniae; test: The minimum inhibitory concentration (MIC) that inhibits all visible growth of the Streptococcus pneumoniae (bacteria); type: functional; outline: as §3
[26] = tested on: BXPC-3; test: Cell growth inhibition against pancreatic BXPC-3 cells, 50% reduction in the net protein increase; type: functional; settings: Homo sapiens; outline: as §1
[27] = tested on: DU-145; test: Cell growth inhibition of prostate DU-145 cells, expressed as 50% reduction in the net protein increase; type: functional; settings: Homo sapiens; outline: as §1
[28] = tested on: Neisseria gonorrhoeae; test: The minimum inhibitory concentration (MIC) that inhibits all visible growth of the Neisseria gonorrhoeae (bacteria); type: functional; outline: as §3
[29] = tested on: Micrococcus luteus; test: the minimum inhibitory concentration (MIC) that inhibits all visible growth of the Micrococcus luteus (bacteria); type: functional; outline: as §3

| GI50 [7] [mg/L] | Compound | GI50 [1] [mg/L] | GI50 [2] [mg/L] | GI50 [3] [mg/L] | GI50 [4] [mg/L] | EC50 [5] [mg/L] | GI50 [6] [mg/L] | further results |
| --- | --- | --- | --- | --- | --- | --- | --- | --- |
|  | COc1ccc(C(=O)c2cc(OC)c(OC)c(OC)c2)cc1O [PHENSTATIN] |  |  |  |  |  |  | GI50 [8]: 0.04 mg/L (≈ 0.126 µM); GI50 [9]: 0.0057 mg/L (≈ 0.0179 µM); EC50 [10]: 0.0033 mg/L (≈ 0.0104 µM); GI50 [11]: 0.052 mg/L (≈ 0.163 µM); pIC50 [12]: 5.96; inhibition [13]: 73%; inhibition [14]: 85% |
|  | COc1ccc(/C=C\c2cc(O)cc(OC)c2)cc1 |  |  |  | 0.72 (≈ 2.81 µM) | 3.82 (≈ 14.9 µM) |  |  |
| 2.2 (≈ 8.52 µM) | COc1cc(OC)cc(C(=O)c2ccc(O)cc2)c1 | 4 (≈ 15.5 µM) | 4.1 (≈ 15.9 µM) | 3.6 (≈ 13.9 µM) | 3 (≈ 11.6 µM) | 24.8 (≈ 96 µM) | 3.8 (≈ 14.7 µM) | MIC [15]: inactive; MIC [16]: inactive; MIC [17]: inactive; MIC [18]: inactive; MIC [19]: inactive; MIC [20]: inactive; MIC [21]: inactive; MIC [22]: 64 mg/L (≈ 248 µM); MIC [23]: inactive; MIC [24]: inactive; MIC [25]: 64 mg/L (≈ 248 µM) |
| 21.7 (≈ 88.8 µM) | COc1ccc(C(=O)c2cc(O)cc(O)c2)cc1 | 21.2 (≈ 86.8 µM) | 15 (≈ 61.4 µM) | 24.5 (≈ 100 µM) | 16.6 (≈ 68 µM) | 17.8 (≈ 72.9 µM) | 24.5 (≈ 100 µM) |  |
|  | COc1ccc(/C=C\c2cc(OC)cc(OC)c2)cc1 [8Z-3,4',5-TRIMETHOXYSTILBENE] |  |  |  |  |  |  | GI50 [26]: 0.0034 mg/L (≈ 0.0126 µM); GI50 [27]: 0.0054 mg/L (≈ 0.02 µM); GI50 [9]: 0.0028 mg/L (≈ 0.0104 µM); EC50 [10]: 0.0262 mg/L (≈ 0.0969 µM); GI50 [11]: 0.0044 mg/L (≈ 0.0163 µM); IC50 [12]: 1.8 µM; inhibition [13]: 88%; inhibition [14]: 95% |
|  | COc1ccc(/C=C/c2cc(OC)cc(OC)c2)cc1 [TRISMETHOXYRESVERATROL] | 0.35 (≈ 1.29 µM) | 1.5 (≈ 5.55 µM) |  | 0.62 (≈ 2.29 µM) | 2.77 (≈ 10.2 µM) | 0.56 (≈ 2.07 µM) |  |
| 14.8 (≈ 64.8 µM) | Oc1ccc(/C=C\c2cc(O)cc(O)c2)cc1 [CIS-RESVERATROL] | 15.5 (≈ 67.9 µM) | 10.2 (≈ 44.7 µM) | 22 (≈ 96.4 µM) | 13.2 (≈ 57.8 µM) | 24.4 (≈ 107 µM) | 5 (≈ 21.9 µM) |  |
|  | COc1ccc(/C=C/c2cc(O)cc(OC)c2)cc1 |  |  |  |  | 31.5 (≈ 123 µM) |  | MIC [29]: 16 mg/L (≈ 62.4 µM) |

| Compound | GI50 [7] [mg/L] | GI50 [1] [mg/L] | GI50 [2] [mg/L] | GI50 [3] [mg/L] | GI50 [4] [mg/L] | EC50 [5] [mg/L] | GI50 [6] [mg/L] | further results |
| --- | --- | --- | --- | --- | --- | --- | --- | --- |
| COc1cc(/C=C\c2ccc(OP(=O)(OCc3ccccc3)OCc3ccccc3)cc2)cc(OC)c1 | 9 (≈ 17.4 µM) | 5.4 (≈ 10.5 µM) | 35.6 (≈ 68.9 µM) | 24.7 (≈ 47.8 µM) | 10.7 (≈ 20.7 µM) | 4.45 (≈ 8.62 µM) | 38.5 (≈ 74.5 µM) |  |
| COc1ccc(/C=C\c2cc(O)cc(O)c2)cc1 | 12.7 (≈ 52.4 µM) | 14.1 (≈ 58.2 µM) | 10.6 (≈ 43.8 µM) | 17.7 (≈ 73.1 µM) | 6.4 (≈ 26.4 µM) | 2.75 (≈ 11.4 µM) | 15.6 (≈ 64.4 µM) | MIC [28]: 16 mg/L (≈ 66 µM) |
